Experiment [1] concerns Enterococcus faecalis. The experiment can be described thus: Antibacterial activity against vancomycin-susceptible Enterococcus faecalis EF 12704 assessed as bactericidal activity at 25 mg/l after 24 hrs by time kill assay. In kind it is functional, organism-based. In short, it runs like this: (§1)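 Time-kill experiments used an inoculum of 5 × 10^6 CFU/ml, with bacterial counts followed over 24 h.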

In experiment [2] the test system is Enterococcus faecalis. Nature of the experiment: Antibacterial activity against vancomycin-resistant Enterococcus faecalis EF NJ1 assessed as bactericidal activity at 25 mg/l after 24 hrs by time kill assay. Format: functional, organism-based. Summed up: as §1
In experiment [3] the test system is Enterococcus faecalis. Nature of the experiment: Antibacterial activity against vancomycin-susceptible Enterococcus faecalis EF 12704 infected in New Zealand White rabbit assessed as log reduction of bacterial count in aortic valve vegetations at 10 mg/kg, administered through ear vein every 12 hrs for 4 days. Format: functional. In short, it runs like this: (§2)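 New Zealand White rabbits were anesthetized and given left-ventricular catheters. Endocarditis was induced 24 h later with 10^8 CFU E. faecalis. From 24 h post-inoculation, drug was given via the marginal ear vein by computer-controlled pump, simulating human pharmacokinetics of 600 mg every 12 h (10 mg/kg/12 h). After 4 days, aortic vegetations were excised, weighed, homogenized in 0.5 ml saline and cultured quantitatively on agar for 24 h at 37°C.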

For experiment [4], the system named is Enterococcus faecalis. Nature of the experiment: Antibacterial activity against vancomycin-resistant Enterococcus faecalis EF NJ1 infected in New Zealand White rabbit assessed as log reduction of bacterial count in aortic valve vegetations at 10 mg/kg, administered through ear vein every 12 hrs for 4 days. In kind it is functional. Summed up:
as §2

Experiment [5] concerns Enterococcus faecalis. Nature of the experiment: Antibacterial activity against vancomycin-susceptible Enterococcus faecalis EF 12704 infected in New Zealand White rabbit assessed as reduction of bacterial count in aortic valve vegetations administered through ear vein every 12 hrs for 4 days (reference value: 8.56 +/- 0.74 CFU/g). In kind it is functional.
The subject of experiment [6] is Enterococcus faecalis. Nature of the experiment: Antibacterial activity against vancomycin-resistant Enterococcus faecalis EF NJ1 infected in New Zealand White rabbit assessed as reduction of bacterial count in aortic valve vegetations administered through ear vein every 12 hrs for 4 days (reference value: 8.60 +/- 0.54 CFU/g). In kind it is functional.
Experiment [7] deals with Enterococcus faecalis. Nature of the experiment: Antibacterial activity against vancomycin-susceptible Enterococcus faecalis EF 12704 infected in New Zealand White rabbit assessed as reduction of bacterial count in aortic valve vegetations at 10 mg/kg, administered through ear vein every 12 hrs for 4 days (reference value: 8.56 +/- 0.74 CFU/g). Format: functional. Summed up: as §2

The subject of experiment [8] is Enterococcus faecalis. The experiment can be described thus: Antibacterial activity against vancomycin-susceptible Enterococcus faecalis EF 12704 assessed as log reduction in bacterial count at 12 mg/l after 24 hrs by time kill assay. In kind it is functional. In short, it runs like this:
as §1

Active and inactive are the calls of the source. The rule behind the calls is not given here. A value given as a limit tells only on which side of the number the result lay.

Take `CN[C@H](CC(C)C)C(=O)N[C@H]1C(=O)N[C@@H](CC(N)=O)C(=O)N[C@H]2C(=O)N[C@H]3C(=O)N[C@H](C(=O)N[C@H](C(=O)O)c4cc(O)cc(O)c4-c4cc3ccc4O)[C@H](O)c3ccc(c(Cl)c3)Oc3cc2cc(c3O[C@@H]2O[C@H](CO)[C@@H](O)[C@H](O)[C@H]2O[C@H]2C[C@](C)(N)[C@H](O)[C@H](C)O2)Oc2ccc(cc2Cl)[C@H]1O` [VANCOMYCIN]: the result in the experiment with Enterococcus faecalis [1] and in the experiment on Enterococcus faecalis [2] was inactive. Also, the log10CFU/g in the experiment with Enterococcus faecalis [3] amounted to 2; in the experiment on Enterococcus faecalis [4], 2; in the experiment with Enterococcus faecalis [5], 6.7; in the experiment with Enterococcus faecalis [6] it was 8.01.

Consider `CC(=O)NC[C@H]1CN(c2ccc(N3CCOCC3)c(F)c2)C(=O)O1` [LINEZOLID], for which the figures for the log10CFU/g in the experiment on Enterococcus faecalis [3] and in the experiment with Enterococcus faecalis [7] were more than 3 and 6.88, respectively. Besides, in the experiment on Enterococcus faecalis [8], the log10CFU/ml worked out at 1.

The values above are taken from ChEMBL document CHEMBL1649273, “In vivo activity of a novel anti-methicillin-resistant Staphylococcus aureus cephalosporin, ceftaroline, against vancomycin-susceptible and -resistant Enterococcus faecalis strains in a rabbit endocarditis model: a comparative study with linezolid and vancomycin” (2009).
